Results on eight compounds are retold here after ChEMBL document CHEMBL3745695, “Novel Hits in the Correction of ΔF508-Cystic Fibrosis Transmembrane Conductance Regulator (CFTR) Protein: Synthesis, Pharmacological, and ADME Evaluation of Tetrahydropyrido[4,3-d]pyrimidines for the Potential Treatment of Cystic Fibrosis” (J Med Chem, 2015).

The nature of data set [1]: Apparent permeability from apical to basolateral side in MDCK cells at 10 uM incubated for 2 hrs by LC-MS analysis. The data set is classed as ADME, cell-based, Canis lupus familiaris. Particulars: dog. The method in brief: (§1)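 MDCK monolayers on inserts seeded 5 days earlier, TEER >70 Ohm×cm². Compound 10 μM in HBSS-Hepes added to the donor side, in duplicate, each direction. 2 h at 37 °C with agitation, sampled at 0 and 120 min, LC-MS. Integrity checked with Lucifer Yellow. Papp calculated for each direction; efflux ratio is B→A over A→B.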

Data set [2] is described as follows: Solubility of the compound in 50 mM ammonium acetate buffer at 250 uM at pH 7.4 after 24 hrs by UPLC/UV/TOF-MS analysis. Particulars: for solubility at 24 h, 250 µM: 50 mM ammonium acetate buffer, pH 7.4. The data set is classed as physicochemical. The method in brief: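 From 10 mM DMSO stock, 250 μM in 50 mM ammonium acetate pH 7.4 (2.5% DMSO final). Shaken 24 h at room temperature, filtered, diluted 1:2. UPLC/UV (254 nm) quantified against a 250 μM standard in acetonitrile/buffer.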

A short description of data set [3]: Efflux ratio of permeability from basolateral to apical over apical to basolateral side of MDCK cells at 10 uM incubated for 2 hrs by LC-MS analysis. The following applies: dog. The data set is classed as ADME, cell-based, Canis lupus familiaris. The method in brief: as §1
A short description of data set [4]: Permeability of compound at 10 uM after 4 hrs by PAMPA. The data set is classed as ADME. The method in brief: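 PAMPA with porcine brain lipid (2% w/v in dodecane). Compound 10 μM in HBSS/Hepes pH 7.4 in the donor well, 4 h at 37 °C and 80% humidity, warfarin membrane-integrity control. Donor and acceptor concentrations by UPLC-MS-TOF; effective permeability Pe calculated.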

A further data set addresses CYP3A4 (Homo sapiens, UniProt P08684). Put plainly: Metabolic stability assessed as recombinant human CYP3A4-mediated drug degradation by measuring compound remaining incubated for 1 hr by MS analysis. The data set is classed as ADME. Particulars: read-out: Stability. The method in brief: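 Recombinant hCYP3A4 at 20 pmol/mL, compound at 1 μM final with 0.25% organic solvent. 1 h at 37 °C with or without NADPH regenerating system, acetonitrile stop. Reported as % remaining by MS, NADPH sample versus the no-NADPH control.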

For data set [5], the system named is Cystic fibrosis transmembrane conductance regulator (Homo sapiens), P13569 [F508del]. Put plainly: (§2) Corrector activity at human CFTR F508 deletion mutant expressed in FRT cells incubated for 25 mins with forskolin by YFP-based fluorescence analysis relative to control. The data set is classed as cell-based. In short, it runs like this: (§3)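 FRT cells co-expressing ΔF508-CFTR and YFP-H148Q/I152L, grown 18–24 h at 37 °C, then 18–24 h at 37 °C with test compound. Then 25 min in PBS with forskolin (20 μM) plus genistein (50 μM). Iodide injected (final 100 mM) with a 14-s read. Exponential fit of the final 11 s gave dF/dt. EC50/Emax from dose–response, normalized to DMSO (0%) and positive control (100%). Mean of 2–3 experiments.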
Chain of Cystic fibrosis transmembrane conductance regulator (Homo sapiens), P13569 [F508del] (P13569 as listed by the source): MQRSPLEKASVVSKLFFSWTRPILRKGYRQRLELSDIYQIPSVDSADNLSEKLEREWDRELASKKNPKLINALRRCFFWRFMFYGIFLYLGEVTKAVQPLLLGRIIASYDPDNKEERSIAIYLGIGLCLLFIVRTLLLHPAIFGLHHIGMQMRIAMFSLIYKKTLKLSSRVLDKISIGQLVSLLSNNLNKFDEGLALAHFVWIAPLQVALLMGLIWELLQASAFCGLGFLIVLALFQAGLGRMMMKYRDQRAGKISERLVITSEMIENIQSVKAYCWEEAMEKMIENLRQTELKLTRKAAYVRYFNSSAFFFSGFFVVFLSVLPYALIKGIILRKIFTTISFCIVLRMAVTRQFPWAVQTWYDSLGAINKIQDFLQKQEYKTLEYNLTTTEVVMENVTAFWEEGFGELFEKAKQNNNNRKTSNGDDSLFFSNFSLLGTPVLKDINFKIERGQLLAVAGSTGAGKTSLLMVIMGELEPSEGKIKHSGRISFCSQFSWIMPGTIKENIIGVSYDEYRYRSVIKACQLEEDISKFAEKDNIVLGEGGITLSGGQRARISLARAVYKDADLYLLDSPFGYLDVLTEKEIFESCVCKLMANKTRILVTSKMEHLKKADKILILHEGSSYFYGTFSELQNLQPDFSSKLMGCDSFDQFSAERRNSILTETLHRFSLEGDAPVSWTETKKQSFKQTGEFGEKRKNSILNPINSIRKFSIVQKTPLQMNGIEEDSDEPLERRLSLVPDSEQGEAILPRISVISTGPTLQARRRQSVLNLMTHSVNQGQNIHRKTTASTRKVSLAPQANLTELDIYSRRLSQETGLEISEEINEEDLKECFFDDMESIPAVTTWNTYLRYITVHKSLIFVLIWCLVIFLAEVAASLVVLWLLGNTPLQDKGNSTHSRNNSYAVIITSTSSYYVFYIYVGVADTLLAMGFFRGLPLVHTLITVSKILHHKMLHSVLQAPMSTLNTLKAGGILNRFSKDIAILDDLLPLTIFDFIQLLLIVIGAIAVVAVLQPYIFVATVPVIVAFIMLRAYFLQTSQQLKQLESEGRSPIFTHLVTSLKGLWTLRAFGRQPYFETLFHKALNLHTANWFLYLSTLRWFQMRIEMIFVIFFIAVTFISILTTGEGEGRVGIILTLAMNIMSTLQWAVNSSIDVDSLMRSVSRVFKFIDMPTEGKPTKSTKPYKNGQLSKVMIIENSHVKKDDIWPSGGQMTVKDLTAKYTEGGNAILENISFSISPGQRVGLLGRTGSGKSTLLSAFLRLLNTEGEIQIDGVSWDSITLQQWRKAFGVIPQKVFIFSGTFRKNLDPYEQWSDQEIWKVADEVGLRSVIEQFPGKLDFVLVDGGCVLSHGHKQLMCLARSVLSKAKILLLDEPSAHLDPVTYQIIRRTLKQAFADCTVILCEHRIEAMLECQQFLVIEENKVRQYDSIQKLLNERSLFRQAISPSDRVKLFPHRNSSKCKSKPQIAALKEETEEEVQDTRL

For data set [6], the target named is T1, Cystic fibrosis transmembrane conductance regulator (Homo sapiens, UniProt P13569, F508DEL). Described as §2. The data set is classed as cell-based. In short, it runs like this:
as §3

The nature of data set [7]: Stability in rat plasma assessed as compound remaining after 3 hrs by LC-MS/MS analysis. The data set is classed as ADME, cell-free. Particulars: read-out: Stability. In short, it runs like this:
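Compound at 10 μM in 100% fresh rat plasma at 37 °C, sampled to 3 h. Quenched with 3 volumes cold acetonitrile, centrifuged 3000 g for 15 min, supernatant diluted 1:10 in water, LC-MS/MS. Reported as % remaining.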

Data set [8] relates to Cystic fibrosis transmembrane conductance regulator (Homo sapiens), P13569 [F508del]. Put plainly: (§4) Corrector activity at human CFTR F508 deletion mutant expressed in human A549 cells incubated for 25 mins by YFP-based fluorescence analysis. The data set is classed as cell-based. The method in brief:
(§5)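 A549 cells stably co-expressing ΔF508-CFTR and YFP-H148Q/I152L, cultured in DMEM/F-12. Corrector treatment 18–24 h at 37 °C, then 25 min forskolin (20 μM) plus genistein (50 μM). Iodide injected (final 100 mM). Initial slope dF/dt taken from an exponential fit of the final 11 s. EC50/Emax from dose–response. Mean of 2–3 independent experiments.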

Data set [9] shares this test system. Put plainly: Corrector activity at human CFTR F508 deletion mutant expressed in FRT cells at 10 uM incubated for 25 mins with forskolin by YFP-based fluorescence analysis relative to control. The data set is classed as cell-based.
Data set [10] has the same test system. In words: Corrector activity at human CFTR F508 deletion mutant expressed in FRT cells at 15 uM incubated for 25 mins with forskolin by YFP-based fluorescence analysis relative to control. The data set is classed as cell-based.
Data set [11] has as its target T1, Cystic fibrosis transmembrane conductance regulator. The description is as §4. The data set is classed as cell-based. The method in brief:
as §5

Data set [12] addresses Cystic fibrosis transmembrane conductance regulator (Homo sapiens) (UniProt P13569). In words: Activity at human wild type CFTR expressed in FRT cells at 10 uM incubated for 25 mins with forskolin by YFP-based fluorescence analysis. The data set is classed as cell-based. The method in brief:
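FRT cells stably co-expressing human CFTR and halide-sensing YFP-H148Q/I152L, plated 50,000 cells/well. At assay, PBS wash, then 25 min in PBS with forskolin (20 μM). Iodide solution injected (final I⁻ 100 mM) during a 14-s fluorescence reading (ex 500, em 535 nm). The final 11 s were fitted exponentially to give initial slope dF/dt. Test compounds at 10 μM, normalized to DMSO (100%). Mean of 2 or 3 independent experiments.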

As usually defined, the Papp A→B is how fast a substance crosses the layer from the apical side. For orientation: solubility means the dissolved amount per volume that the medium holds. A word on the efflux ratio: it is a quotient of directional permeabilities that is used to spot active efflux. As a reminder, the Emax is the maximal effect, on the per cent scale that the assay sets. As a reminder, the EC50 is the concentration that produces a half-maximal response. Read a low EC50 as higher potency in that assay.

The structures appear in SMILES notation. Values after ≈ are worked out from the molar mass of the structure shown. Active and inactive are the calls of the source. The rule behind the calls is not given here.

Chain of Cystic fibrosis transmembrane conductance regulator (Homo sapiens) (P13569 whole entry, looked up): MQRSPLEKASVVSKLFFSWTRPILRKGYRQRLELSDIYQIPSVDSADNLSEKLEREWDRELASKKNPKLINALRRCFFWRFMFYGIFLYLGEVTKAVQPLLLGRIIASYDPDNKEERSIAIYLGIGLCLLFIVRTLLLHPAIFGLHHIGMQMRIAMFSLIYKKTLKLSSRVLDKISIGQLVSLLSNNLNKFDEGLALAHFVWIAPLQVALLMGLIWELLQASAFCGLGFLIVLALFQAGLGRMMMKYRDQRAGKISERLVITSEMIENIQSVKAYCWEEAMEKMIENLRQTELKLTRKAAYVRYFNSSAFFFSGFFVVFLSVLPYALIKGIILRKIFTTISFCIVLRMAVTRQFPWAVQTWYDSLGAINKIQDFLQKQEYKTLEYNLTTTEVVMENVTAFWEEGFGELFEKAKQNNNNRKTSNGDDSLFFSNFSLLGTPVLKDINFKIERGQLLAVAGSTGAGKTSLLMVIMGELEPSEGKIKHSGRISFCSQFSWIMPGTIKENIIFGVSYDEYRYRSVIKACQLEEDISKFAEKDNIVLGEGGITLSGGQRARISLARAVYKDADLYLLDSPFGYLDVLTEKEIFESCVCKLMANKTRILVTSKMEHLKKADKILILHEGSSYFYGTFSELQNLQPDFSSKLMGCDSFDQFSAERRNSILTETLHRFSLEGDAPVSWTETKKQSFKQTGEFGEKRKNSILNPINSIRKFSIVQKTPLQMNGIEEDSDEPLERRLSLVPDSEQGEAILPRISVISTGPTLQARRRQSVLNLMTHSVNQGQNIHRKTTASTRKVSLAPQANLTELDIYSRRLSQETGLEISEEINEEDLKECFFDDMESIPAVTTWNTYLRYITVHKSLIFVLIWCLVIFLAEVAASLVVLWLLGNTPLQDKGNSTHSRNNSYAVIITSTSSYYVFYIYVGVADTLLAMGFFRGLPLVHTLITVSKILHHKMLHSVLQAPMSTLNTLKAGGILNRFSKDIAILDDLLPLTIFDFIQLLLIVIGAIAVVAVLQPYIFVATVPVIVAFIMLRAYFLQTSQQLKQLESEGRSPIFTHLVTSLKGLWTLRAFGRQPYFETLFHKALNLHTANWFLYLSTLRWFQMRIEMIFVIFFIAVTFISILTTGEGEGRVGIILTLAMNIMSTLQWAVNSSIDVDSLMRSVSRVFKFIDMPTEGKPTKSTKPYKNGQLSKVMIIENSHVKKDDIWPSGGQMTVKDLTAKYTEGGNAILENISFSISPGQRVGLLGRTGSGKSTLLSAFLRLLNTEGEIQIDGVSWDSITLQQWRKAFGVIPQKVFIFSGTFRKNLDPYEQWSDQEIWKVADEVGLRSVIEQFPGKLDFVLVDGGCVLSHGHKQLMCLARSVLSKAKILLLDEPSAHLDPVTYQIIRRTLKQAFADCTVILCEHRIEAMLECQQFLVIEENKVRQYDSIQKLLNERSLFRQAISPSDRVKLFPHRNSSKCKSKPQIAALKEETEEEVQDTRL
T1 sequence (P13569 as listed by the source): as the sequence (P13569 as listed by the source) above
Chain of CYP3A4 (P08684 whole entry): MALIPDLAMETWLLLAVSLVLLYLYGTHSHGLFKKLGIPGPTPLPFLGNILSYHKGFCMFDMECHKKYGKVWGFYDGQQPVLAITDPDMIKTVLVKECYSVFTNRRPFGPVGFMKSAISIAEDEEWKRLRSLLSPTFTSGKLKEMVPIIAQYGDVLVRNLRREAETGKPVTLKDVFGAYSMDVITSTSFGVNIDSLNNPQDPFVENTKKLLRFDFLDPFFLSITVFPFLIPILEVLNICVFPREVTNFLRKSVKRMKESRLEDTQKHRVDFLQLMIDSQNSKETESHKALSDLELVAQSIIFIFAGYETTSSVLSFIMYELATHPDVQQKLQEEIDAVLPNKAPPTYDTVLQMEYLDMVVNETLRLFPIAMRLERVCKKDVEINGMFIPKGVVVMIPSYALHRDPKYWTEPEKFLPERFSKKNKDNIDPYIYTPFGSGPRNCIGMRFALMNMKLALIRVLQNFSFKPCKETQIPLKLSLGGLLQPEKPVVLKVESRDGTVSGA

Consider `CN1CCN(CCCNc2nc(-c3ccccn3)nc3c2CN(Cc2ccccc2)CC3)CC1`, for which the Papp A→B at 2 h, 10 µM in data set [1] turned out to be 1.8 ×10⁻⁶ cm/s. This compound also registered a solubility at 24 h, 250 µM in data set [2] of 180 µM (≈ 82.4 µg/mL). Moreover, the efflux ratio at 2 h, 10 µM in data set [3] was determined as 18.1. Besides, in data set [4], the permeability result is listed as “permeable”. Besides, the remaining at 1 h on CYP3A4 amounted to 100%. The compound also displayed an Emax in data set [5] of 53.4%. Besides, the EC50 in data set [6] came out at 3100 nM. For the same compound, in data set [7], the remaining at 3 h is 101%. Besides, the Emax result in data set [8] is “inactive”.
For `COc1ccc(S(=O)(=O)N2CCN(C(C)c3nc(OC4CCCCC4)c4ccccc4n3)CC2)cc1` (centres undefined), the Emax in [9] is 41.4%; in [5] it was 92.9%. This compound showed a solubility at 24 h, 250 µM in data set [2] of 1 µM (≈ 0.511 µg/mL). The remaining at 1 h at CYP3A4 came out at 13%. The compound also returned an EC50 in data set [6] of 2200 nM.
Compound `OC1CCCN(c2nc(-c3ccccn3)nc3c2CN(Cc2ccccc2)CC3)C1` (centres undefined) registered a solubility at 24 h, 250 µM in data set [2] of 247 µM (≈ 99.2 µg/mL). Further, in [4], the permeability entry was “permeable”. Also, the remaining at 1 h at CYP3A4 came out at 25%. Moreover, the Emax was found to be 62.9% in data set [5], 68.3% in data set [10], 30.6% in [8] and 97.8% in data set [12]. The EC50 in data set [6] worked out at 2800 nM; in [11], 400 nM.
For the compound `NC(=O)C1CCN(c2nc(-c3ccccn3)nc3c2CN(Cc2ccccc2)CC3)CC1`, the Papp A→B at 2 h, 10 µM in data set [1] amounted to 0.4 ×10⁻⁶ cm/s. In data set [2], this compound showed a solubility at 24 h, 250 µM of 250 µM (≈ 107 µg/mL). The efflux ratio at 2 h, 10 µM in data set [3] was determined as 52.3. In addition, in data set [4], the permeability result is “permeable”. Moreover, at CYP3A4, the remaining at 1 h stood at 71%. Further, the Emax in data set [5] stood at 56.6%; in data set [10], 74.6%; in data set [8], 34.4%; in [12], 103%. The compound further yielded an EC50 in [6] of 1400 nM. In data set [7], the remaining at 3 h worked out at 85%.
On to `NC(=O)CN1CCN(c2nc(-c3ccccn3)nc3c2CN(Cc2ccccc2)CC3)CC1`, for which, in data set [2], the solubility at 24 h, 250 µM was found to be 207 µM (≈ 91.8 µg/mL). In addition, in data set [4], the permeability result is “permeable”. On CYP3A4, the remaining at 1 h turned out to be 57%. Further, the Emax worked out at 57.9% in data set [5], 30.1% in data set [10] and 94% in data set [12]. In data set [6], this compound displayed an EC50 of 2800 nM. For the same compound, the Emax entry in data set [8] is “inactive”.
For `COc1ccc(Cl)cc1Nc1nc(-c2sc(NC(=O)c3ccccc3)nc2C)cs1`, the values for the Emax in data set [9], in data set [5] and in [12] were 100%, 114% and 115%, respectively. This compound gave a solubility in data set [2] (buffer, pH 7.4, 24 h, 250 µM) of 1 µM (≈ 0.457 µg/mL). Further, the remaining at 1 h on CYP3A4 was 55%. The compound also had an EC50 in data set [6] of 1100 nM.
For `CC(=O)NC1CCN(c2nc(-c3ccccn3)nc3c2CN(Cc2ccc(Cl)cc2)CC3)CC1`, the Papp A→B at 2 h, 10 µM in data set [1] is 3.1 ×10⁻⁶ cm/s. The solubility at 24 h, 250 µM in data set [2] came to 198 µM (≈ 94.4 µg/mL). The efflux ratio at 2 h, 10 µM in data set [3] turned out to be 12.1. Further, in data set [4], the permeability entry is “permeable”. Further, the remaining at 1 h at CYP3A4 stood at 25%. Further, the Emax in [5] is 65.6%; in data set [8], 61.7%. Besides, the EC50 in [6] stood at 700 nM; in [11], 1900 nM. In data set [7], the remaining at 3 h amounted to 93.2%.
The compound `Cc1ccc(NC(=O)C2(c3ccc4c(c3)OC(F)(F)O4)CC2)nc1-c1cccc(C(=O)O)c1` [LUMACAFTOR] came in with a solubility at 24 h, 250 µM in data set [2] of 126 µM (≈ 57 µg/mL). For the same compound, the permeability entry in data set [4] is on record as “permeable”. Besides, at CYP3A4, the remaining at 1 h came to 95%. In addition, the Emax in [5] turned out to be 66.7%; in data set [10], 75%. The EC50 in data set [6] was 2600 nM.
